Source: ChEMBL document CHEMBL1124567, “2,4-Diamino-5-benzylpyrimidines and analogues as antibacterial agents. 11. Quinolylmethyl analogues with basic substituents conveying specificity” (J Med Chem, 1989)
≈ marks a conversion by molar mass, not a printed value.

Key:
[1] = Dissociation constant of compound at 25 degree C; format: physicochemical
[2] = system: Bordetella bronchiseptica; assay: Comparative in vitro antibacterial activity of compound with trimethoprim against Bordetella bronchiseptica CN385; format: functional
Procedure, shortened: (§1)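 Activity is expressed relative to trimethoprim as the reference, with values above 1 meaning lower activity than the reference. Dilutions were threefold (1:3), and a difference of ± one dilution was not treated as significant.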

Citrobacter freundii = assay: Comparative in vitro antibacterial activity of compound with trimethoprim against Citrobacter freundii 2200/77; format: functional; procedure, shortened: as §1
Escherichia coli = assay: Comparative in vitro antibacterial activity of compound with trimethoprim against Escherichia coli CN314; format: functional; procedure, shortened: as §1
Klebsiella aerogenes = assay: Comparative in vitro antibacterial activity of compound with trimethoprim against Enterobacter aerogenes 2200/86; format: functional; procedure, shortened: as §1
Klebsiella pneumoniae = assay: Comparative in vitro antibacterial activity of compound with trimethoprim against Klebsiella pneumoniae CN3632; format: functional; procedure, shortened: as §1
[3] = system: Mycolicibacterium smegmatis; assay: Comparative in vitro antibacterial activity of compound with trimethoprim against Mycobacterium smegmatis S 3254; format: functional; procedure, shortened: as §1
Proteus mirabilis = assay: Comparative in vitro antibacterial activity of compound with trimethoprim against Proteus mirabilis S2409; format: functional; procedure, shortened: as §1
Pasteurella multocida = assay: Comparative in vitro antibacterial activity of compound with trimethoprim against Pasteurella multocida ATCC 6587; format: functional; procedure, shortened: as §1
Proteus vulgaris = assay: Comparative in vitro antibacterial activity of compound with trimethoprim against Proteus vulgaris CN329; format: functional; procedure, shortened: as §1
[4] = Comparative in vitro antibacterial activity of compound with trimethoprim against Salmonella typhi CN512; format: functional, salmonella typhosa
Procedure, shortened: (§2)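 In vitro activity given as a ratio to trimethoprim, which is tested alongside; values above 1 mean lower activity than trimethoprim. Compounds were tested in serial 1:3 dilutions, and a difference of ±one dilution is treated as not significant.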

Shigella flexneri = assay: Comparative in vitro antibacterial activity of compound with trimethoprim against Shigella flexneri CN6007; format: functional; procedure, shortened: as §1
Serratia marcescens = assay: Comparative in vitro antibacterial activity of compound with trimethoprim against Serratia marcescens CN2398; format: functional; procedure, shortened: as §1
Salmonella typhimurium = assay: Comparative in vitro antibacterial activity of compound with trimethoprim against Salmonella Typhimurium S 8587; format: functional, Salmonella enterica subsp. enterica serovar Typhimurium; settings: Salmonella enterica; procedure, shortened: as §1
Streptococcus pyogenes = assay: Comparative in vitro antibacterial activity of compound with trimethoprim against Streptococcus pyogenes CN10; format: functional; procedure, shortened: as §1
Staphylococcus aureus = assay: Comparative in vitro antibacterial activity of compound with trimethoprim against Staphylococcus aureus CN491; format: functional; procedure, shortened: as §1
Enterococcus faecalis = assay: Comparative in vitro antibacterial activity of compound with trimethoprim against Streptococcus faecalis CN478; format: functional; procedure, shortened: as §1
Streptococcus agalactiae = assay: Comparative in vitro antibacterial activity of compound with trimethoprim against Streptococcus agalactiae CN1143; format: functional; procedure, shortened: as §1
Vibrio cholerae = assay: Comparative in vitro antibacterial activity of compound with trimethoprim against Vibrio cholerae ATCC 14035; format: functional; procedure, shortened: as §2
Dihydrofolate reductase = molecular target: T1, Dihydrofolate reductase (Rattus norvegicus, UniProt Q920D2); assay: Inhibitory activity against Dihydrofolate reductase in rat liver; format: tissue-based; settings: read-out: I50
T1 sequence (Q920D2 whole entry): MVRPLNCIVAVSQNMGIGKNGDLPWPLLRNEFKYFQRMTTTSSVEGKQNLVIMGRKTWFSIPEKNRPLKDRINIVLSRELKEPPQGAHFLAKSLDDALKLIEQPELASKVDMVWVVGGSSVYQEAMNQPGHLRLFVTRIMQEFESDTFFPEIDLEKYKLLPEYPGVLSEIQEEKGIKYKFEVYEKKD

[5] = Dissociation constent of compound at 20 degree C; format: ADME

Compound	pKa [1]	MIC [2]	MIC (Citrobacter freundii)	MIC (Escherichia coli)	MIC (Klebsiella aerogenes)	MIC (Klebsiella pneumoniae)	MIC [3]	MIC (Proteus mirabilis)	MIC (Pasteurella multocida)	MIC (Proteus vulgaris)	MIC [4]	MIC (Shigella flexneri)	MIC (Serratia marcescens)	MIC (Salmonella typhimurium)	MIC (Streptococcus pyogenes)	MIC (Staphylococcus aureus)	MIC (Enterococcus faecalis)	MIC (Streptococcus agalactiae)	MIC (Vibrio cholerae)	IC50 (Dihydrofolate reductase)	further results
COc1ccc2ccccc2n1	3.16	–	–	–	–	–	–	–	–	–	–	–	–	–	–	–	–	–	–	–	–
Cc1cc(N(C)C)nc2ccc(Cc3cnc(N)nc3N)cc12	–	10 µg/mL (≈ 32.4 µM)	10 µg/mL (≈ 32.4 µM)	3 µg/mL (≈ 9.73 µM)	3 µg/mL (≈ 9.73 µM)	10 µg/mL (≈ 32.4 µM)	1 µg/mL (≈ 3.24 µM)	3 µg/mL (≈ 9.73 µM)	1 µg/mL (≈ 3.24 µM)	3 µg/mL (≈ 9.73 µM)	10 µg/mL (≈ 32.4 µM)	10 µg/mL (≈ 32.4 µM)	3 µg/mL (≈ 9.73 µM)	10 µg/mL (≈ 32.4 µM)	10 µg/mL (≈ 32.4 µM)	3 µg/mL (≈ 9.73 µM)	3 µg/mL (≈ 9.73 µM)	10 µg/mL (≈ 32.4 µM)	1 µg/mL (≈ 3.24 µM)	–	–
COc1cc(C)c2ccc(Cc3cnc(N)nc3N)cc2n1	–	> 100 µg/mL	100 µg/mL (≈ 339 µM)	300 µg/mL (≈ 1020 µM)	300 µg/mL (≈ 1020 µM)	100 µg/mL (≈ 339 µM)	3 µg/mL (≈ 10.2 µM)	30 µg/mL (≈ 102 µM)	10 µg/mL (≈ 33.9 µM)	30 µg/mL (≈ 102 µM)	1000 µg/mL (≈ 3390 µM)	300 µg/mL (≈ 1020 µM)	> 100 µg/mL	100 µg/mL (≈ 339 µM)	3 µg/mL (≈ 10.2 µM)	10 µg/mL (≈ 33.9 µM)	3 µg/mL (≈ 10.2 µM)	3 µg/mL (≈ 10.2 µM)	3 µg/mL (≈ 10.2 µM)	4.5 µM	–
CCCCCc1cc(OC)c2cc(Cc3cnc(N)nc3N)cc(OC)c2n1	–	10 µg/mL (≈ 26.2 µM)	10 µg/mL (≈ 26.2 µM)	10 µg/mL (≈ 26.2 µM)	10 µg/mL (≈ 26.2 µM)	30 µg/mL (≈ 78.6 µM)	10 µg/mL (≈ 26.2 µM)	30 µg/mL (≈ 78.6 µM)	10 µg/mL (≈ 26.2 µM)	100 µg/mL (≈ 262 µM)	30 µg/mL (≈ 78.6 µM)	30 µg/mL (≈ 78.6 µM)	30 µg/mL (≈ 78.6 µM)	30 µg/mL (≈ 78.6 µM)	3 µg/mL (≈ 7.86 µM)	0.3 µg/mL (≈ 0.786 µM)	1 µg/mL (≈ 2.62 µM)	0.3 µg/mL (≈ 0.786 µM)	3 µg/mL (≈ 7.86 µM)	–	–
COc1cccc2cccnc12	4.99	–	–	–	–	–	–	–	–	–	–	–	–	–	–	–	–	–	–	–	–
Cc1cc(N2CCOCC2)nc2c(C)cc(Br)cc12	6.37	–	–	–	–	–	–	–	–	–	–	–	–	–	–	–	–	–	–	–	–
COc1cc(C)nc2c(OC)cc(Br)cc12	6.39	–	–	–	–	–	–	–	–	–	–	–	–	–	–	–	–	–	–	–	–
Cc1cc(N2CCOCC2)nc2c(C)cc(Cc3cnc(N)nc3N)cc12	–	3 µg/mL (≈ 8.23 µM)	10 µg/mL (≈ 27.4 µM)	30 µg/mL (≈ 82.3 µM)	30 µg/mL (≈ 82.3 µM)	10 µg/mL (≈ 27.4 µM)	3 µg/mL (≈ 8.23 µM)	30 µg/mL (≈ 82.3 µM)	10 µg/mL (≈ 27.4 µM)	100 µg/mL (≈ 274 µM)	30 µg/mL (≈ 82.3 µM)	30 µg/mL (≈ 82.3 µM)	100 µg/mL (≈ 274 µM)	30 µg/mL (≈ 82.3 µM)	1 µg/mL (≈ 2.74 µM)	0.3 µg/mL (≈ 0.823 µM)	0.3 µg/mL (≈ 0.823 µM)	0.3 µg/mL (≈ 0.823 µM)	3 µg/mL (≈ 8.23 µM)	410 µM	–
Cc1cc(N2CCOCC2)nc2cc(Cc3cnc(N)nc3N)ccc12	–	> 100 µg/mL	100 µg/mL (≈ 285 µM)	300 µg/mL (≈ 856 µM)	300 µg/mL (≈ 856 µM)	300 µg/mL (≈ 856 µM)	3 µg/mL (≈ 8.56 µM)	> 30 µg/mL	300 µg/mL (≈ 856 µM)	> 100 µg/mL	10000 µg/mL (≈ 28500 µM)	1000 µg/mL (≈ 2850 µM)	> 10 µg/mL	1000 µg/mL (≈ 2850 µM)	10 µg/mL (≈ 28.5 µM)	3 µg/mL (≈ 8.56 µM)	3 µg/mL (≈ 8.56 µM)	30 µg/mL (≈ 85.6 µM)	10 µg/mL (≈ 28.5 µM)	16 µM	–
COc1cc(C)nc2c(OC)cc(Cc3cnc(N)nc3N)cc12	–	10 µg/mL (≈ 30.7 µM)	3 µg/mL (≈ 9.22 µM)	3 µg/mL (≈ 9.22 µM)	10 µg/mL (≈ 30.7 µM)	10 µg/mL (≈ 30.7 µM)	3 µg/mL (≈ 9.22 µM)	10 µg/mL (≈ 30.7 µM)	3 µg/mL (≈ 9.22 µM)	3 µg/mL (≈ 9.22 µM)	10 µg/mL (≈ 30.7 µM)	3 µg/mL (≈ 9.22 µM)	3 µg/mL (≈ 9.22 µM)	3 µg/mL (≈ 9.22 µM)	0.3 µg/mL (≈ 0.922 µM)	0.3 µg/mL (≈ 0.922 µM)	1 µg/mL (≈ 3.07 µM)	1 µg/mL (≈ 3.07 µM)	1 µg/mL (≈ 3.07 µM)	49 µM	–
Cc1cc(N(C)C)nc2c(C)cc(Cc3cnc(N)nc3N)cc12	–	30 µg/mL (≈ 93 µM)	10 µg/mL (≈ 31 µM)	10 µg/mL (≈ 31 µM)	10 µg/mL (≈ 31 µM)	3 µg/mL (≈ 9.3 µM)	3 µg/mL (≈ 9.3 µM)	10 µg/mL (≈ 31 µM)	3 µg/mL (≈ 9.3 µM)	10 µg/mL (≈ 31 µM)	3 µg/mL (≈ 9.3 µM)	10 µg/mL (≈ 31 µM)	10 µg/mL (≈ 31 µM)	10 µg/mL (≈ 31 µM)	3 µg/mL (≈ 9.3 µM)	1 µg/mL (≈ 3.1 µM)	1 µg/mL (≈ 3.1 µM)	1 µg/mL (≈ 3.1 µM)	1 µg/mL (≈ 3.1 µM)	280 µM	–
COc1cc(Br)cc2c(N(C)C)cc(C)nc12	8.18	–	–	–	–	–	–	–	–	–	–	–	–	–	–	–	–	–	–	–	–
COc1cc(Cc2cnc(N)nc2N)cc2c(N(C)C)cc(C)nc12	–	30 µg/mL (≈ 88.6 µM)	> 300 µg/mL	> 10 µg/mL	300 µg/mL (≈ 886 µM)	> 300 µg/mL	100 µg/mL (≈ 295 µM)	> 30 µg/mL	100 µg/mL (≈ 295 µM)	> 100 µg/mL	100 µg/mL (≈ 295 µM)	30 µg/mL (≈ 88.6 µM)	> 300 µg/mL	100 µg/mL (≈ 295 µM)	10 µg/mL (≈ 29.5 µM)	30 µg/mL (≈ 88.6 µM)	100 µg/mL (≈ 295 µM)	30 µg/mL (≈ 88.6 µM)	10 µg/mL (≈ 29.5 µM)	70 µM	–
Cc1cc(N(C)C)nc2ccc(Br)cc12	7.34	–	–	–	–	–	–	–	–	–	–	–	–	–	–	–	–	–	–	–	–
Brc1ccc2ncccc2c1	–	–	–	–	–	–	–	–	–	–	–	–	–	–	–	–	–	–	–	–	pKa [5]: 3.91
COc1cc(C)c2cc(Cc3cnc(N)nc3N)cc(C)c2n1	–	100 µg/mL (≈ 323 µM)	30 µg/mL (≈ 97 µM)	10 µg/mL (≈ 32.3 µM)	30 µg/mL (≈ 97 µM)	10 µg/mL (≈ 32.3 µM)	3 µg/mL (≈ 9.7 µM)	10 µg/mL (≈ 32.3 µM)	10 µg/mL (≈ 32.3 µM)	30 µg/mL (≈ 97 µM)	10 µg/mL (≈ 32.3 µM)	30 µg/mL (≈ 97 µM)	10 µg/mL (≈ 32.3 µM)	30 µg/mL (≈ 97 µM)	3 µg/mL (≈ 9.7 µM)	1 µg/mL (≈ 3.23 µM)	1 µg/mL (≈ 3.23 µM)	1 µg/mL (≈ 3.23 µM)	3 µg/mL (≈ 9.7 µM)	62 µM	–
COc1cc(C)c2cc(Br)cc(C)c2n1	2.96	–	–	–	–	–	–	–	–	–	–	–	–	–	–	–	–	–	–	–	–
Nc1ccnc2ccccc12 [QUINOLIN-4-AMINE]	–	–	–	–	–	–	–	–	–	–	–	–	–	–	–	–	–	–	–	–	pKa [5]: 9.13
